Experimental data as given in ChEMBL document CHEMBL1811806, “Synthesis and biological evaluation of 4β-acrylamidopodophyllotoxin congeners as DNA damaging agents” (2011).
Activity calls are given as the source filed them. The rule behind the calls is not given here.

System: MCF7
Test: Cytotoxicity against human MCF7 cells after 48 hrs by sulforhodamine B assay
Type: functional
Settings: MCF7, 48 h
Summary of the method: (§1)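 SRB growth assay, 48 h continuous exposure. Cells grown in DMEM with 10% FBS and 2 mM L-glutamine, plated at densities set by doubling time, preincubated 24 h at 37 °C, 5% CO2. Four concentrations (0.1, 1, 10, 100 µM) in triplicate wells. TCA fixation, 0.4% SRB staining, absorbance at 540 nm against 690 nm reference. GI50 from time-zero-corrected growth; repeated three times.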

Compound | GI50 [nM]
COc1ccc(/C=C(/C(=O)N[C@@H]2c3cc4c(cc3[C@@H](c3cc(OC)c(OC)c(OC)c3)[C@H]3C(=O)OC[C@@H]32)OCO4)c2cc(OC)c(OC)c(OC)c2)cc1F | 2700

System: HOP-62
Test: Cytotoxicity against human HOP62 cells after 48 hrs by sulforhodamine B assay
Type: functional
Settings: HOP-62, 48 h
Summary of the method: as §1

Compound | GI50 [nM]
COc1cc(/C(=C\c2ccc(O)cc2)C(=O)N[C@@H]2c3cc4c(cc3[C@@H](c3cc(OC)c(OC)c(OC)c3)[C@H]3C(=O)OC[C@@H]32)OCO4)cc(OC)c1OC | 2600
COc1cc(/C=C(/C(=O)N[C@@H]2c3cc4c(cc3[C@@H](c3cc(OC)c(OC)c(OC)c3)[C@H]3C(=O)OC[C@@H]32)OCO4)c2cc(OC)c(OC)c(OC)c2)ccc1O | 2500
COc1ccc(/C=C(/C(=O)N[C@@H]2c3cc4c(cc3[C@@H](c3cc(OC)c(OC)c(OC)c3)[C@H]3C(=O)OC[C@@H]32)OCO4)c2cc(OC)c(OC)c(OC)c2)cc1O | 2900
COc1cc(/C(=C\c2ccc([N+](=O)[O-])cc2)C(=O)N[C@@H]2c3cc4c(cc3[C@@H](c3cc(OC)c(OC)c(OC)c3)[C@H]3C(=O)OC[C@@H]32)OCO4)cc(OC)c1OC | 2700
COc1cc(/C=C(/C(=O)N[C@@H]2c3cc4c(cc3[C@@H](c3cc(OC)c(OC)c(OC)c3)[C@H]3C(=O)OC[C@@H]32)OCO4)c2cc(OC)c(OC)c(OC)c2)ccc1F | 2500
COc1ccc(/C=C(/C(=O)N[C@@H]2c3cc4c(cc3[C@@H](c3cc(OC)c(OC)c(OC)c3)[C@H]3C(=O)OC[C@@H]32)OCO4)c2cc(OC)c(OC)c(OC)c2)cc1[N+](=O)[O-] | 2300

System: MCF7
Test: Cytotoxicity against human MCF7 cells at 2 to 4 uM after 24 hrs by MTT assay
Type: functional, cell-based
Settings: not given
Summary of the method: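 MCF-7 cells in DMEM with 10% fetal calf serum and penicillin/streptomycin, seeded at 10,000 cells/well and incubated overnight. Treated at 2 and 4 µM for 24 h, then medium replaced with MTT and incubated 2 h at 37 °C. Formazan dissolved in extraction buffer and read at 570 nm.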

Compound | Activity
COc1ccccc1/C=C(/C(=O)N[C@@H]1c2cc3c(cc2[C@@H](c2cc(OC)c(OC)c(OC)c2)[C@H]2C(=O)OC[C@@H]21)OCO3)c1ccc([N+](=O)[O-])cc1 | Active
COc1ccccc1/C=C(/C(=O)N[C@@H]1c2cc3c(cc2[C@@H](c2cc(OC)c(OC)c(OC)c2)[C@H]2C(=O)OC[C@@H]21)OCO3)c1ccccc1[N+](=O)[O-] | Active

System: A2780
Test: Cytotoxicity against human A2780 cells after 48 hrs by sulforhodamine B assay
Type: functional
Settings: A2780, 48 h
Summary of the method: as §1

Compound | GI50 [nM]
COc1cc(/C(=C\c2ccc([N+](=O)[O-])cc2)C(=O)N[C@@H]2c3cc4c(cc3[C@@H](c3cc(OC)c(OC)c(OC)c3)[C@H]3C(=O)OC[C@@H]32)OCO4)cc(OC)c1OC | 2600
COc1ccc(/C=C(/C(=O)N[C@@H]2c3cc4c(cc3[C@@H](c3cc(OC)c(OC)c(OC)c3)[C@H]3C(=O)OC[C@@H]32)OCO4)c2cc(OC)c(OC)c(OC)c2)cc1[N+](=O)[O-] | 2500

System: not listed separately
Test: Cytotoxicity against human DWD cells after 48 hrs by sulforhodamine B assay
Type: functional
Settings: not given
Summary of the method: as §1

Compound | GI50 [nM]
COc1cc(/C(=C\c2ccc(O)cc2)C(=O)N[C@@H]2c3cc4c(cc3[C@@H](c3cc(OC)c(OC)c(OC)c3)[C@H]3C(=O)OC[C@@H]32)OCO4)cc(OC)c1OC | 2700
COc1cc(/C(=C\c2ccc([N+](=O)[O-])cc2)C(=O)N[C@@H]2c3cc4c(cc3[C@@H](c3cc(OC)c(OC)c(OC)c3)[C@H]3C(=O)OC[C@@H]32)OCO4)cc(OC)c1OC | 2400
COc1ccc(/C=C(/C(=O)N[C@@H]2c3cc4c(cc3[C@@H](c3cc(OC)c(OC)c(OC)c3)[C@H]3C(=O)OC[C@@H]32)OCO4)c2cc(OC)c(OC)c(OC)c2)cc1[N+](=O)[O-] | 2900

System: ZR-75-1
Test: Cytotoxicity against human ZR-75-1 cells after 48 hrs by sulforhodamine B assay
Type: functional
Settings: ZR-75-1, 48 h
Summary of the method: as §1

Compound | GI50 [nM]
COc1cc(/C(=C\c2ccc(O)cc2)C(=O)N[C@@H]2c3cc4c(cc3[C@@H](c3cc(OC)c(OC)c(OC)c3)[C@H]3C(=O)OC[C@@H]32)OCO4)cc(OC)c1OC | 2700
COc1cc(/C=C(/C(=O)N[C@@H]2c3cc4c(cc3[C@@H](c3cc(OC)c(OC)c(OC)c3)[C@H]3C(=O)OC[C@@H]32)OCO4)c2cc(OC)c(OC)c(OC)c2)ccc1O | 2900
COc1ccc(F)c(/C=C(/C(=O)N[C@@H]2c3cc4c(cc3[C@@H](c3cc(OC)c(OC)c(OC)c3)[C@H]3C(=O)OC[C@@H]32)OCO4)c2cc(OC)c(OC)c(OC)c2)c1 | 2700
COc1cc(/C(=C\c2ccc([N+](=O)[O-])cc2)C(=O)N[C@@H]2c3cc4c(cc3[C@@H](c3cc(OC)c(OC)c(OC)c3)[C@H]3C(=O)OC[C@@H]32)OCO4)cc(OC)c1OC | 2200
COc1cc(/C=C(/C(=O)N[C@@H]2c3cc4c(cc3[C@@H](c3cc(OC)c(OC)c(OC)c3)[C@H]3C(=O)OC[C@@H]32)OCO4)c2cc(OC)c(OC)c(OC)c2)ccc1F | 2200
COc1ccc(/C=C(/C(=O)N[C@@H]2c3cc4c(cc3[C@@H](c3cc(OC)c(OC)c(OC)c3)[C@H]3C(=O)OC[C@@H]32)OCO4)c2cc(OC)c(OC)c(OC)c2)cc1[N+](=O)[O-] | 2200

System: A549
Test: Cytotoxicity against human A549 cells after 48 hrs by sulforhodamine B assay
Type: functional
Settings: A549, 48 h
Summary of the method: as §1

Compound | GI50 [nM]
COc1cc(/C(=C\c2ccc(O)cc2)C(=O)N[C@@H]2c3cc4c(cc3[C@@H](c3cc(OC)c(OC)c(OC)c3)[C@H]3C(=O)OC[C@@H]32)OCO4)cc(OC)c1OC | 2300
COc1cc(/C=C(/C(=O)N[C@@H]2c3cc4c(cc3[C@@H](c3cc(OC)c(OC)c(OC)c3)[C@H]3C(=O)OC[C@@H]32)OCO4)c2cc(OC)c(OC)c(OC)c2)ccc1O | 2400
COc1ccc(/C=C(/C(=O)N[C@@H]2c3cc4c(cc3[C@@H](c3cc(OC)c(OC)c(OC)c3)[C@H]3C(=O)OC[C@@H]32)OCO4)c2cc(OC)c(OC)c(OC)c2)cc1O | 2900

System: COLO 205
Test: Cytotoxicity against human COLO205 cells after 48 hrs by sulforhodamine B assay
Type: functional
Settings: COLO 205, 48 h
Summary of the method: as §1

Compound | GI50 [nM]
COc1ccc(/C=C(/C(=O)N[C@@H]2c3cc4c(cc3[C@@H](c3cc(OC)c(OC)c(OC)c3)[C@H]3C(=O)OC[C@@H]32)OCO4)c2cc(OC)c(OC)c(OC)c2)cc1F | 2400
COc1cc(/C(=C\c2ccc([N+](=O)[O-])cc2)C(=O)N[C@@H]2c3cc4c(cc3[C@@H](c3cc(OC)c(OC)c(OC)c3)[C@H]3C(=O)OC[C@@H]32)OCO4)cc(OC)c1OC | 2100
COc1ccc(/C=C(/C(=O)N[C@@H]2c3cc4c(cc3[C@@H](c3cc(OC)c(OC)c(OC)c3)[C@H]3C(=O)OC[C@@H]32)OCO4)c2cc(OC)c(OC)c(OC)c2)cc1[N+](=O)[O-] | 2700

System: not listed separately
Test: Cytotoxicity against human Gurav cells after 48 hrs by sulforhodamine B assay
Type: functional
Settings: not given
Summary of the method: as §1

Compound | GI50 [nM]
COc1cc(/C(=C\c2ccc(O)cc2)C(=O)N[C@@H]2c3cc4c(cc3[C@@H](c3cc(OC)c(OC)c(OC)c3)[C@H]3C(=O)OC[C@@H]32)OCO4)cc(OC)c1OC | 2700
COc1ccc(F)c(/C=C(/C(=O)N[C@@H]2c3cc4c(cc3[C@@H](c3cc(OC)c(OC)c(OC)c3)[C@H]3C(=O)OC[C@@H]32)OCO4)c2cc(OC)c(OC)c(OC)c2)c1 | 2500
COc1cc(/C(=C\c2ccc([N+](=O)[O-])cc2)C(=O)N[C@@H]2c3cc4c(cc3[C@@H](c3cc(OC)c(OC)c(OC)c3)[C@H]3C(=O)OC[C@@H]32)OCO4)cc(OC)c1OC | 2100
COc1cc(/C=C(/C(=O)N[C@@H]2c3cc4c(cc3[C@@H](c3cc(OC)c(OC)c(OC)c3)[C@H]3C(=O)OC[C@@H]32)OCO4)c2cc(OC)c(OC)c(OC)c2)ccc1F | 2400
COc1ccc(/C=C(/C(=O)N[C@@H]2c3cc4c(cc3[C@@H](c3cc(OC)c(OC)c(OC)c3)[C@H]3C(=O)OC[C@@H]32)OCO4)c2cc(OC)c(OC)c(OC)c2)cc1[N+](=O)[O-] | 2600
